Source: the EternaBench riboswitch data

System: MS2 coat protein
Test: apparent Kd, MS2 coat protein; higher = weaker binding; RNA-MaP array; FMN 200 µM where present
Procedure, shortened: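 The titrant was SNAP-549-labelled MS2 coat protein, run from 0.7 or 1.5 nM in doubling steps to 3 µM. It was applied to designs transcribed by stalled E. coli RNA polymerase on Illumina sequencing-chip clusters, without ligand first and then with constant ligand, in 100 mM Tris-HCl pH 7.5, 80 mM KCl, 4 mM MgCl2, BSA, DTT, yeast tRNA and Tween-20. The apparent Kd is the median of filtered per-cluster binding-curve fits, with green signal normalised to red-channel RNA signal and control-cluster median Fmax.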

[1] = designed as: OFF switch for flavin mononucleotide, no ligand
[2] = ligand present: flavin mononucleotide, designed as: OFF switch for flavin mononucleotide
[3] = designed as: ON switch for flavin mononucleotide, no ligand
[4] = ligand present: flavin mononucleotide, designed as: ON switch for flavin mononucleotide

| Sequence | apparent Kd [1] [nM] | apparent Kd [2] [nM] | apparent Kd [3] [nM] | apparent Kd [4] [nM] |
| --- | --- | --- | --- | --- |
| CUGAGCUCAGGAUAUACAUGAGGAUCACCCAUGUGUUCCUGCGACGUUAGUUGCACAUGUAGAAGGGAGUUCGG | 272 | 57.8 |  |  |
| CUGAGCUGAGGAUAUACAUGAGGAUCACCCAUGUGGGCCUGCGAGGUUACUUGCACAUGUAGAAGGCAGUUCGG | 136 | 17.2 |  |  |
| CUGAGCUGAGGAUAUACAUGAGGAUCACCCAUGUUUUGUAGUUAGUGAAGAAGUAGUUGUAGAAGGCAGUUCGG | 51.3 | 255 |  |  |
| CUGAGGUCAGGAUAUGCAUGGCGGGACUUGCGUCGUGGCGUGGAGAAGGGACAUGAGGAUCACCCAUGUGGAGA | 83 | 81.1 |  |  |
| CUGAUGUCAGGAUAUCAGAAAAGGUGCAAGGACGCACCAAAUGAGAAGGGACAUGAGGAUCACCCAUGUAAAAC | 25 | 122 |  |  |
| CUGAUGUGAGGAUAUCGGGCUACAGCCAGGCUGCUAGCAUACGAGAAGGCACAUGAGGAUCACCCAUGUGAGAA | 48.3 | 49.1 |  |  |
| CUGAUGUUAGGAUAUCAGGUCACGCGCGAAGGCGCGCGGCAUGAGAAGGAACAUGAGGAUCACCCAUGUGACGA | 42.8 | 160 |  |  |
| CUGCGCUAGGAGAAGGGCUAGAGUGUGAUAUAUUUGCCCGCGAGCACAUGAGGAUCACCCAUGUAGCAGGAUAUCCAAGCCGGU | 6.86 | 16.5 |  |  |
| CUGCGGUAGGAGAAGGACGGCGGGUUCUUUUCAUACAUGAGGAUCACCCAUGUAGGAUAUCCUACCUCAGGCGGCCUACUACAG | 7.68 | 10.9 |  |  |
| CUGCUUCCCAGUUUGGUUAUUUAUACAGAAGGCCAUUCACAUGAGGAUCACCCAUGUCAAGUAAUGGAGGAUAUGUUAUUGUCG |  |  | 6.64 | 4.65 |
| CUGGGAUCAGUAGGAUAUGCCGGACAUGAGGAUCACCCAUGUAAGGCGUGCUUCCCUCACGUGCGGCAGAAGGGCUGCGUCACU | 43.4 | 40 |  |  |
| CUGGUUCUCGUAGGAUAUGUAGGAUAUGCCUACAUGAGGAUCACCCAUGUUCGCAUGGCAGAAGGACAGAAGGACGAUCACCAC |  |  | 323 | 20.7 |
| CUGGUUGUCGUAGGAUAUGUAGGAUAUUCCUACAUGAGGAUCACCCAUGUUCGCAUGGAAGAAAGACAGAAGGACGAUGACCAU |  |  | 1190 | 52.2 |
| CUGUAUGAUGUAGGAUAUACAAUAAUAUUGUUAGUAGAAGGACAUGAGGAUCACCCAUGUAAAUUAAUUUUAAUUAUUUUUGCG | 47.2 | 36.6 |  |  |
| CUGUGACGGUGCGCAAGUGGACGUAGAAGGGUCACAUGAGGAUCACCCAUGUGGGCCUGCUAUUGACAGGAUAUACGUUCGUAC | 5.28 | 5 |  |  |
| CUGUUAUAUGAAGGAUAUACUUAACAUGAGGAUCACCCAUGUGGUGUUGUGAGUGAGUGAGUUUAGUAGAAGGUCAAUUCUUUU | 207 | 221 |  |  |
| CUUAGGUGAGGAUAUUAGUAGUAAAUGAAUAAAAUUAUUACUGAGAAGGCACAUGAGGAUCACCCAUGUUCCUC | 35.8 | 444 |  |  |
| CUUAUUUGAGGAUAUACGUCACCGUCUUCAUGAGUUCAAAUACAUGAGGAUCACCCAUGUAGAAGGCAAUUACU | 25.8 | 39.4 |  |  |
| CUUCAAGAUGUGAGGAUAUCGCCGAUGAGGAUAGUUGAGAAGGUACAUGAGGAUCACCCAUGUAGGCUGGGUUU | 31.9 | 42.1 |  |  |

| Sequence | apparent Kd [1] [nM] | apparent Kd [2] [nM] | apparent Kd [3] [nM] | apparent Kd [4] [nM] |
| --- | --- | --- | --- | --- |
| CUUCGUAUAGAGGAUAUAGGUUACUUCGGUAUCCUAGAAGGCUGUACAUGAGGAUCACCCAUGUACUUCAGAUC | 11.2 | 16.9 |  |  |
| CUUGUUUAUGUAGGAUAUGCCUGGCGUGCCUUUGCAGAAGGACAUGAGGAUCACCCAUGUAGUAUGAGGCUUACCCUUGUCGCC | 28.2 | 24.5 |  |  |
| CUUUACAUAGGAUAUAGUUGCUUUUACAUGAGGAUCACCCAUGUCUCUCCUCUCUCUCUUCUAGAAGGAUGUUUCU | 56.3 | 48.5 |  |  |
| CUUUAGUGAGGAUAUGUGGCUUCGAUCGUGAGAUCGAGGCUACAGAAGGCACAUGAGGAUCACCCAUGUACCUU | 14.3 | 17 |  |  |
| CUUUUAUAAUAGAAGGUAGACUUUAUGAGGAUCACCCAUGUGUUGGUACUAAGGAUAUGUAGUAACAUGAGGAUCACCCAUGUU |  |  | 25.9 | 26.5 |
| CUUUUGUGAGGAUAUCAGUAGUAAAUAAAUAAAAUUUCUACUGAGAAGGCACAUGAGGAUCACCCAUGUUCCUC | 38.5 | 220 |  |  |
| CUUUUGUGAGGAUAUCAGUAGUAAUUAAAUAAAAUUACUACUGAGAAGGCACAUGAGGAUCACCCAUGUUCCUC | 41.3 | 338 |  |  |
| CUUUUGUGAGGAUAUCAGUAGUUAAAUAAUAAAAUUACUACUGAGAAGGCACAUGAGGAUCACCCAUGUUCCUC | 36.4 | 201 |  |  |
| CUUUUGUGAGGAUAUCAGUAUUAAAAAAAUAAAAUUACUACUGAGAAGGCACAUGAGGAUCACCCAUGUUCCUC | 32.7 | 168 |  |  |
| CUUUUGUGAGGAUAUUAUUAGUAAAUAAAUAAAAUUACUACUGAGAAGGCACAUGAGGAUCACCCAUGUUCCUC | 24.3 | 108 |  |  |
| GAAAAGAAAGGAUAUACAGGGAAAUGAACCGCACGUAAACCACAUGAGGAUCACCCAUGUAGAAGGUUCAGUGC | 10.7 | 14.4 |  |  |
| GAAACCUCAGGUUAAGGUUGACGACAUGAGGAUCACCCAUGUAGAAGGACCAAGGCGACCGUACGGUAGGAUAUACACGGGAGG | 10.8 | 24.9 |  |  |
| GAAUAAUAGAUCCAAUAUAUCUACAUGAGGAUCACCCAUGUGCAGGAUAUGCUAAAAUUUAAUAAGCAGAAGGGCAAGAACGGC | 54.7 | 138 |  |  |
| GAAUAUUCGUUGUACAUGAGGAUCACCCAUGUGUCUUUACAUGAGGAUAUGGAUUCUAAUUGGAUCCAGAAGGCAUGAAUAUUC |  |  | 154 | 53.1 |
| GAAUGUCGGGUAGGAUAUGACUUGCCACGGAGGUCAGAAGGGCCACGACAUGAGGAUCACCCAUGUACUGUAUUCCUUUUUCAA | 25.3 | 98.1 |  |  |
| GAAUUAUUACAGAAGGUGUUUUACAUGAGGAUCACCCAUGUUUUAUUGUUUAAAUUUGAUAUUUACAAGGAUAUGUACUAAUCU |  |  | 32.1 | 24.3 |
| GAAUUCGCAUGAGGAUAUGCACUCAUUUCAUGUGCAGAAGGUAUUUCAUUAGACAUGAGGAUCACCCAUGUAUUGGUCACUAAC |  |  | 21.5 | 16.6 |
| GAAUUCGCAUGAGGAUAUGCACUCAUUUCAUGUGCAGAAGGUAUUUCAUUAGACAUGAGGAUCACCCAUGUAUUGGUCAUUAAC |  |  | 19.3 | 14.7 |
| GACACUAUGUUUGUCAGAUAGAGAGAGGAUAUGGCUCAUGAGACAUGAGGAUCACCCAUGUAUAAUCAGAAGGCUCGAGUAGGA |  |  | 12.5 | 9.56 |

| Sequence | apparent Kd [1] [nM] | apparent Kd [2] [nM] | apparent Kd [3] [nM] | apparent Kd [4] [nM] |
| --- | --- | --- | --- | --- |
| GACAUGAGGAUCACCCAUGUCCAUGCAAGAGUAGUUGAGACCAGAAGGACCGUGCGGAAUGCAGGGUAGGAUAUGGAGCCCUCA |  |  | 36.8 | 9.38 |
| GACCUGACAUAAUAAUGUAGAAAUACAUGAGGAUCACCCAUGUAGGAUAUGCAGUGGAAUACACUGCAGAAGGACAUAGUCAGG | 15.9 | 22.9 |  |  |
| GACGUGUGAGGAUAUGCCGUGCCGGUCCGGAAGGUUCGGGUGCAGAAGGCACAUGAGGAUCACCCAUGUGUAAG | 23.4 | 32.5 |  |  |
| GACUCUAAGUUUGUCAGUUAGAGAGAGGAUAUGGAAAACUUGACAUGAGGAUCACCCAUGUAUAAUCAGAAGGCUCGAGUACGA |  |  | 12.9 | 8.91 |
| GACUGACGAGGAUAUACAUGAGGAUCACCCAUGUAAGAUCAGCGACGAUAGUCGCAAUGUAGAAGGCGUCAGUC | 29.8 | 293 |  |  |
| GACUGAUUGUAGAAGGUACUUAAUAAUAUUUAAUAACUCAUGUGACAUGAGGAUCACCCAUGUAGUAAGGAUAUACAUAUCUCA |  |  | 211 | 79.5 |
| GACUUGUCAGGAUAUCUUACAUUUGCAUCUUAGUUACCAUUGGAGAAGGGACAUGAGGAUCACCCAUGUUUGGU | 35.1 | 34.4 |  |  |
| GACUUUCGGGCAGGAUAUGGGUGCCGUCAAGACAUGAGGAUCACCCAUGUCCCAUACACGAGCGCUCAGAAGGGCUCAUUGUAG |  |  | 67 | 32.9 |
| GAGAAGGGAGGAUAUGCUGCUCGUCACUUGCGUGAUGAGUAGCAGAAGGCACAUGAGGAUCACCCAUGUAAAGG | 84.2 | 29.4 |  |  |
| GAGAAGUCAGGAUAUGCAUGGCGGGACUUGCGUCGUGGCGUGCAGAAGGGACAUGAGGAUCACCCAUGUGGAGU | 163 | 235 |  |  |
| GAGAAGUGAGGAUAUGCUGCUCGUCACUUGCGUGAUGAGUAGCAGAAGGCACAUGAGGAUCACCCAUGUAAAGG | 133 | 244 |  |  |
| GAGACGUCAGGAUAUCUGAUGUCUAACUUCGGUUAGACAUCAGAGAAGGGACAUGAGGAUCACCCAUGUCUCAA | 16.9 | 12.1 |  |  |
| GAGAGGUCAGGAUAUACGGAGAGAGGGAGUUGGUGAGGGUAACAUGAGGAUCACCCAUGUAGAAGGGACUAAGG | 27.6 | 30.1 |  |  |
| GAGAUGUGAGGAUAUCUGGACCGUGGAAGAGCCACGGUCCGAGAGAAGGCACAUGAGGAUCACCCAUGUGAUGA | 38.4 | 171 |  |  |
| GAGCUAUGAGGAUAUGCAUAGAUACGGAUUCGUGUAGUACUACAUGAGGAUCACCCAUGUAGAAGGCGUGGCAG | 14.3 | 15.9 |  |  |
| GAGCUCAAGCAGAAGGCCGUAUGUCAAUCGACAUGAGGAUCACCCAUGUAUGAGCUCGGCGUCGCGGAGGAUAUGCAGGCUCUA |  |  | 18.6 | 6.63 |
| GAGGCGCUAGCAGGAUAUGUACAUGAGGAUCACCCAUGUAAAUCUUUUUCUGGUGAAGCGCAAGUAUAGAAGGGCUAACGCUGG | 9.07 | 18.8 |  |  |
| GAGGUGUUAGGAUAUCGGAGAUGGAGACCGACGGGAUGAGCCGAGAAGGAACAUGAGGAUCACCCAUGUAGGUG | 461 | 283 |  |  |
